Experimental findings from ChEMBL document CHEMBL4346672, “Antimicrobial and KPC/AmpC inhibitory activity of functionalized benzosiloxaboroles” (Eur J Med Chem, 2019) are described below.

In data set [1] the test system is Serratia marcescens. Kind of data set: Antibacterial activity against Serratia marcescens ATCC 13880 measured after 18 hrs by CLSI broth dilution method. The data set is classed as functional. As to conditions: ATCC 13880, 18 h. The method in brief: (§1)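 Broth MIC in Mueller-Hinton II broth following CLSI, compounds dissolved in DMSO. Strains subcultured twice on tryptic soy agar before testing. Growth read after 35 °C, 18 h.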
For orientation: Broth dilution looks for growth in wells or tubes with falling amounts of substance.

A short description of data set [2]: Dissociation constant, pKa1 of compound in 0.1 M NaOH by potentiometric analysis. Type of data set: physicochemical.
For a further data set, the system named is Candida parapsilosis. Description: Antifungal activity against Candida parapsilosis ATCC 22019 assessed as decrease in fungal cell growth at 0.78 to 12.5 mg/L incubated for 24 hrs by CLSI broth dilution method. The data set is classed as functional. As to conditions: Lodderomyces parapsilosis, ATCC 22019, 24 h. The method in brief:
(§2)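 Yeast broth dilution in RPMI 1640 with 2% glucose, compounds in DMSO. Yeasts pre-grown on Sabouraud dextrose agar. Growth read after 35 °C, 24 h.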

A further data set relates to Candida tropicalis. Description: Antifungal activity against Candida tropicalis IBA 171 assessed as decrease in fungal cell growth at 0.78 to 12.5 mg/L incubated for 24 hrs by CLSI broth dilution method. The data set is classed as functional. As to conditions: IBA 171, 24 h. The method in brief:
as §2

In data set [3] the test system is Meyerozyma guilliermondii. Kind of data set: Antifungal activity against Candida guilliermondii IBA 155 assessed as decrease in fungal cell growth at 0.78 to 12.5 mg/L incubated for 24 hrs by CLSI broth dilution method. Type of data set: functional. As to conditions: IBA 155, 24 h. The method in brief: as §2
Another data set relates to Saccharomyces cerevisiae. Description: Antifungal activity against Saccharomyces cerevisiae ATCC 9763 assessed as decrease in fungal cell growth at 0.78 to 12.5 mg/L incubated for 24 hrs by CLSI broth dilution method. The data set is classed as functional. As to conditions: ATCC 9763, 24 h. The method in brief:
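Yeast strain subcultured on Sabouraud dextrose agar for 24–48 h at 30 °C before testing. Compounds dissolved in DMSO.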

The subject of the next data set is Pichia kudriavzevii. Description: Antifungal activity against Candida krusei ATCC 6258 assessed as diameter of zone inhibition incubated for 24 hrs by CLSI disc diffusion method. The data set is classed as functional. The method in brief: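 Yeast disc diffusion on Mueller-Hinton agar supplemented with 2% glucose and 0.5 mg/L methylene blue. Compounds in DMSO. Yeasts subcultured on Sabouraud dextrose agar before testing. Zones read after 35 °C, 24 h.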
(In general: Agar diffusion results depend on both activity and mobility in agar.)

The subject of data set [4] is Staphylococcus epidermidis. Description: Antibacterial activity against Staphylococcus epidermidis ATCC 12228 measured after 18 hrs by CLSI broth dilution method. Type of data set: functional. The settings on record: ATCC 12228, 18 h. The method in brief:
as §1

A further data set relates to Enterococcus faecalis. Kind of data set: Antibacterial activity against Enterococcus faecalis ATCC 29212 measured after 18 hrs by CLSI broth dilution method. Type of data set: functional. The settings on record: ATCC 29212, 18 h. The method in brief:
as §1

The subject of the next data set is Bacillus subtilis. Kind of data set: Antibacterial activity against Bacillus subtilis ATCC 6633 assessed as diameter of zone inhibition measured after 18 hrs by CLSI disc diffusion method. The data set is classed as functional. The method in brief: (§3)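 Disc diffusion on Mueller-Hinton II agar. Compounds dissolved in DMSO. Strains stored at -80 °C and subcultured twice on tryptic soy agar before testing. Inhibition zones read after 35 °C, 18 h.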

Data set [5] concerns Proteus mirabilis. Kind of data set: Antibacterial activity against Proteus mirabilis ATCC 12453 measured after 18 hrs by CLSI broth dilution method. As to conditions: ATCC 12453, 18 h. The data set is classed as functional. The method in brief: as §1
The test system of data set [6] is Enterobacter cloacae. Description: Antibacterial activity against Enterobacter cloacae DSM 6234 measured after 18 hrs by CLSI broth dilution method. Type of data set: functional. As to conditions: DSM 6234, 18 h. The method in brief:
as §1

Data set [7] deals with Proteus mirabilis. Description: Antibacterial activity against Proteus mirabilis ATCC 12453 assessed as diameter of zone inhibition measured after 18 hrs by CLSI disc diffusion method. The data set is classed as functional. The method in brief:
as §3

Data set [8] deals with Stenotrophomonas maltophilia. Description: Antibacterial activity against Stenotrophomonas maltophilia ATCC 13637 assessed as diameter of zone inhibition measured after 18 hrs by CLSI disc diffusion method. Type of data set: functional. The method in brief:
as §3

Data set [9] relates to Enterobacter cloacae. Description: Antibacterial activity against Enterobacter cloacae DSM 6234 assessed as fold reduction of MIC in presence of efflux pump inhibitor PAbetaN incubated for 18 hrs by broth microdilution method. Type of data set: functional. The method in brief:
(§4)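 MICs determined with and without PAβN at 50 mg/L in Mueller-Hinton broth containing 1 mM MgSO₄. 2-fold serial dilutions per CLSI. Fold change taken from the paired MICs after 35 °C, 18 h.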

Data set [10] has as its system Stenotrophomonas maltophilia. Kind of data set: Antibacterial activity against Stenotrophomonas maltophilia ATCC 13637 assessed as fold reduction of MIC in presence of efflux pump inhibitor PAbetaN incubated for 18 hrs by broth microdilution method. The data set is classed as functional. The method in brief: as §4
Data set [11] concerns Serratia marcescens. The settings on record: ATCC 13880.

Converted amounts (≈) assume the structure as drawn. The source made the active and inactive calls. The rule behind the calls is not given here.

Regarding `C[Si]1(C)OB(O)c2cc(F)c(F)cc21`, the MIC in the data set on Serratia marcescens [1] is more than 400 µg/mL; with Candida parapsilosis, 100 µg/mL (≈ 467 µM); with Candida tropicalis, 0.78 µg/mL (≈ 3.64 µM); in data set [3], 6.25 µg/mL (≈ 29.2 µM); in the data set with Saccharomyces cerevisiae, 3.12 µg/mL (≈ 14.6 µM); in data set [4], 50 µg/mL (≈ 234 µM). The results for the MIC in the data set on Enterococcus faecalis, against Proteus mirabilis [5] and in the data set on Enterobacter cloacae [6] were 400 µg/mL (≈ 1870 µM), 400 µg/mL (≈ 1870 µM) and more than 400 µg/mL, respectively. Moreover, the pKa in [2] was 6.8. Further, the “diameter of the inhibition zone (DIZ)” value in the data set with Pichia kudriavzevii was found to be 17 mm; in the data set on Bacillus subtilis it was 25 mm; in data set [8] it was 14 mm. Besides, the “diameter of the inhibition zone (DIZ)” value in the data set on Proteus mirabilis [7] is “inactive”. In addition, the “fold change (FC)” value is 32 in the data set on Enterobacter cloacae [9] and 16 in data set [10]. In addition, the DIZ result in the data set on Serratia marcescens [11] was “inactive”.

In the case of `C[Si]1(C)OB(O)c2cc(F)c(CO)c(F)c21`, the MIC is more than 400 µg/mL in the data set with Serratia marcescens [1]; 400 µg/mL (≈ 1640 µM) in the data set on Candida parapsilosis; more than 400 µg/mL with Candida tropicalis; more than 400 µg/mL in data set [3]; 400 µg/mL (≈ 1640 µM) in the data set on Saccharomyces cerevisiae; 200 µg/mL (≈ 819 µM) in [4]. The MIC in the data set on Enterococcus faecalis, against Proteus mirabilis [5] and against Enterobacter cloacae [6] was more than 400 µg/mL throughout. The same molecule gave a pKa in [2] of 5.8. Besides, the “diameter of the inhibition zone (DIZ)” value (in the data set on Pichia kudriavzevii; in the data set with Proteus mirabilis [7]; in [8]) was “inactive” in each case. Also, the “diameter of the inhibition zone (DIZ)” value in the data set with Bacillus subtilis is 11 mm. Besides, the entries for the “fold change (FC)” value (in the data set on Enterobacter cloacae [9]; in data set [10]) were 8 and 16, respectively. Moreover, the DIZ result in the data set with Serratia marcescens [11] was “inactive”.

In the case of `C[Si]1(C)OB(O)c2cccc(F)c21`, the MIC against Serratia marcescens [1] was more than 400 µg/mL; with Candida parapsilosis it was 100 µg/mL (≈ 510 µM); in the data set with Candida tropicalis, 50 µg/mL (≈ 255 µM); in data set [3], 12.5 µg/mL (≈ 63.8 µM); in the data set on Saccharomyces cerevisiae, 6.25 µg/mL (≈ 31.9 µM); in [4] it was 25 µg/mL (≈ 128 µM). For the same molecule, the MIC in the data set on Enterococcus faecalis was 200 µg/mL (≈ 1020 µM); against Proteus mirabilis [5] it was 200 µg/mL (≈ 1020 µM); in the data set with Enterobacter cloacae [6], more than 400 µg/mL. In data set [2], this molecule came in with a pKa of 7.2. For the same molecule, the “diameter of the inhibition zone (DIZ)” value with Pichia kudriavzevii came to 18 mm; with Bacillus subtilis it was 28 mm; in the data set with Proteus mirabilis [7] it was 16 mm; in [8] it was 11 mm. In addition, the “fold change (FC)” value was 32 in the data set with Enterobacter cloacae [9] and 8 in data set [10]. In addition, the DIZ result in the data set on Serratia marcescens [11] is “inactive”.

Take `C[Si]1(C)OB(O)c2ccccc21`: the MIC was more than 200 µg/mL in the data set on Serratia marcescens [1]; 25 µg/mL (≈ 140 µM) in the data set on Candida parapsilosis; 25 µg/mL (≈ 140 µM) in the data set on Candida tropicalis; 25 µg/mL (≈ 140 µM) in data set [3]; 3.12 µg/mL (≈ 17.5 µM) with Saccharomyces cerevisiae; 50 µg/mL (≈ 281 µM) in data set [4]. For the same molecule, the MIC in the data set with Enterococcus faecalis, with Proteus mirabilis [5] and in the data set with Enterobacter cloacae [6] was more than 200 µg/mL in each case. The molecule also displayed a pKa in data set [2] of 7.9. Further, the “diameter of the inhibition zone (DIZ)” value (with Pichia kudriavzevii; in the data set with Proteus mirabilis [7]; in [8]) was “inactive” throughout. Also, the “diameter of the inhibition zone (DIZ)” value in the data set with Bacillus subtilis worked out at 14 mm. The “fold change (FC)” value in the data set on Enterobacter cloacae [9] is 4; in data set [10], 8. For the same molecule, the DIZ result in the data set on Serratia marcescens [11] is “inactive”.

Regarding `C[Si]1(C)OB(O)c2cc(F)c(C=O)c(F)c21`, the MIC was more than 400 µg/mL against Serratia marcescens [1]; 25 µg/mL (≈ 103 µM) in the data set with Candida parapsilosis; 100 µg/mL (≈ 413 µM) in the data set on Candida tropicalis; 200 µg/mL (≈ 826 µM) in data set [3]; 50 µg/mL (≈ 207 µM) in the data set with Saccharomyces cerevisiae; 100 µg/mL (≈ 413 µM) in data set [4]. Besides, the MIC with Enterococcus faecalis was 400 µg/mL (≈ 1650 µM); against Proteus mirabilis [5], more than 400 µg/mL; against Enterobacter cloacae [6] it was more than 400 µg/mL. The molecule also came in with a pKa in [2] of 4.9. Also, the “diameter of the inhibition zone (DIZ)” value in the data set on Pichia kudriavzevii and in the data set on Proteus mirabilis [7] was “inactive” throughout. The entries for the “diameter of the inhibition zone (DIZ)” value (with Bacillus subtilis; in data set [8]) were 14 mm and 11 mm, respectively. The figures for the “fold change (FC)” value (in the data set with Enterobacter cloacae [9]; in [10]) were 16 and 8, respectively. In addition, the DIZ entry in the data set on Serratia marcescens [11] was “inactive”.

Usually MIC stands for the lowest concentration that inhibits growth of the organism. What is called pKa is the negative logarithm of the acid dissociation constant. A lower pKa goes with a stronger acid or weaker base.
